Results collected from several papers.
Lines come from different studies, so protocols differ.
Effect on: microbial growth

Structure (SMILES) | organism | method | strain | time | MIC
Oc1ccc(-c2nc(-c3ccc(Oc4ccccc4)cc3)no2)cc1 | Clostridioides difficile | broth dilution |  | 48 h | 6 µg/mL
Cc1ncc([N+](=O)[O-])n1CCO | Clostridioides difficile | broth dilution | R20291 |  | > 0.5 µg/mL
Oc1c(F)cc(-c2nc(-c3ccc(Oc4ccc(C(F)(F)F)cc4)cc3)no2)cc1F | Clostridioides difficile | broth dilution | ATCC43255 | 48 h | 2 to 4 µg/mL
Clc1ccccc1C(c1ccccc1)(c1ccccc1)n1ccnc1 | Saccharomyces cerevisiae |  |  |  | 20 to 25 µM
Cc1ccc(C)n1-c1ccc(-c2nnc(-c3ccc(N(C)C)cc3)[nH]2)cc1 | Saccharomyces cerevisiae | broth dilution | ATCC9763 |  | 62.5 µg/mL
Oc1ccc(-c2nc(-c3ccc(Oc4ccc(I)cc4)cc3)no2)cc1 | Clostridioides difficile | broth dilution | ATCC43255 | 48 h | 8 to 128 µg/mL
Cc1ccc(C)n1-c1ccc(-c2nnc(-c3ccccc3Cl)[nH]2)cc1 | Saccharomyces cerevisiae | broth dilution | ATCC9763 |  | 8 µg/mL
O=[N+]([O-])c1ccc(-c2nc(-c3ccc(Oc4ccccc4)cc3)no2)cc1 | Clostridioides difficile | broth dilution |  | 48 h | 8 µg/mL
Cc1ccc(C)n1-c1ccc(-c2nnc(-c3ccc(O)cc3)[nH]2)cc1 | Saccharomyces cerevisiae | broth dilution | ATCC9763 |  | 31.2 µg/mL
O=C(O)COc1ccc(Oc2ccc(-c3noc(-c4ccc(O)cc4)n3)cc2)cc1 | Clostridioides difficile | broth dilution |  | 48 h | 50 µg/mL
Cc1ccc(C)n1-c1ccc(-c2nnc(S)s2)cc1 | Saccharomyces cerevisiae | broth dilution | ATCC9763 |  | 62.5 µg/mL
CC(=O)Nc1ccc(-c2nc(-c3ccc(Oc4ccccc4)cc3)no2)cc1 | Clostridioides difficile | broth dilution |  | 48 h | > 50 µg/mL
Oc1ccc(-c2nc(-c3ccc(Oc4ccccc4CBr)cc3)no2)cc1 | Clostridioides difficile | broth dilution | ATCC43255 | 48 h | 8 to 128 µg/mL
CC/C(=C(\c1ccccc1)c1ccc(OCCN(C)C)cc1)c1ccccc1 | Saccharomyces cerevisiae |  |  |  | 20 to 25 µM
OC(Cn1cncn1)(Cn1cncn1)c1ccc(F)cc1F | Saccharomyces cerevisiae |  |  |  | 4 µg/mL
Cc1ccc(C)n1-c1ccc(C(=O)NNC=O)cc1 | Saccharomyces cerevisiae | broth dilution | ATCC9763 |  | 250 µg/mL
CNc1ccc(-c2nc(-c3ccc(Oc4ccccc4)cc3)no2)cc1 | Clostridioides difficile | broth dilution |  | 48 h | 8 µg/mL
